As usually defined, the IC50 is the concentration at which inhibition is half-maximal. As usually defined, the inhibition is the drop in the measured response relative to a control, in per cent.

Here are results for 28 molecules from ChEMBL document CHEMBL5329162, “The sulfonadyns: a class of aryl sulfonamides inhibiting dynamin I GTPase and clathrin mediated endocytosis are anti-seizure in animal models” (RSC Med Chem, 2023).

Assay [1] can be described thus: (§1) Inhibition of phosphotidylserine liposome-stimulated sheep brain Dynamin 1 GTPase activity using GTP as substrate by malachite green assay. It is filed as tissue-based, Ovis aries. In a few lines:
(§2)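 Native dynamin I from sheep brain (membrane extraction, GST-Amph2-SH3-sepharose affinity), stimulated by sonicated phosphatidylserine liposomes; GTP hydrolysis read as orthophosphate by malachite green. DMSO at most 3.3% final. […] 300 μM is the top concentration tested.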

The species named for assay [2] is Ovis aries. The description is as §1. The class given is tissue-based. In a few lines: as §2
Assay [3] in a line: Inhibition of clathrin-mediated endocytosis in serum-starved human U2OS cells assessed as reduction in Tfn-A594 uptake pretreated for 30 mins followed by Tfn-A594 addition and measured after 8 mins. The class given is cell-based. In a few lines:
(§3)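 U2OS cells on fibronectin-coated plates, serum-starved 16 h, then compound (usually 6 concentrations, 1–300 μM) or vehicle for 30 min, then Tfn-A594 4 μg mL⁻¹ for 8 min at 37 °C. Surface Tfn acid-stripped (pH 2.8), PFA-fixed, DAPI-stained; automated imaging of integrated Tfn intensity per cell, as % of vehicle. DMSO at most 1%.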

For assay [4], the species on record is Rattus norvegicus. Put plainly: Inhibition of synaptic vesicle endocytosis in Sprague-Dawley rat cerebrum synaptosomes assessed as reduction in depolarisation-stimulated FM4-64 uptake preincubated for 30 mins followed by FM4-64 addition for 2 mins and further depolarised for 2 mins by fluorescent imaging analysis. It is filed as functional, Synaptosome. Conditions: for inhibition: Synaptosome, time 34.0 min. An outline of the steps: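 Purified rat cerebrum synaptosomes (male, 6–8 weeks) attached to plates at 30 °C in Krebs buffer with 0.1 mM CaCl₂, pH 7.4. Compound or DMSO (1%) for 30 min, then 1 μM FM 4-64 for 2 min, then 80 mM KCl depolarisation for 2 min. Imaged ex 476–524/em 608–742 nm; intensity normalised to control uptake (1.0).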

For assay [5], the species on record is Rattus norvegicus. Kind of assay: Inhibition of exocytosis in Sprague-Dawley rat brain synaptosome assessed as effect on Ca2+ dependent glutamate release at 80 uM preincubated for 1 mins in presence of NADP followed by glutamate dehydrogenase addition and further stimulated with 4-aminopyridine for 4 mins by spectrofluorimeter. It is filed as functional. Conditions: time 5.0 min. In a few lines: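 Synaptosomes (0.6 mg in 2 ml) in Krebs-like buffer, pH 7.4, 37 °C, containing 1.2 mM CaCl₂ or calcium-free with 1 mM EGTA. Started with 1 mM NADP; glutamate dehydrogenase 50 U added after 1 min; 4-aminopyridine stimulation after 4 min. Released glutamate followed as NADPH fluorescence (ex 340/em 460 nm).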

For assay [6], the species on record is Ovis aries. Kind of assay: Competitive inhibition of phosphotidylserine liposome-stimulated sheep brain Dynamin 1 GTPase activity using varying concentrations of Mg2+.GTP as substrate at 3 to 7 uM by Lineweaver-Burk plot analysis. The class given is tissue-based. Conditions: dose 3-7 µM.
The test system of assay [7] is Mus musculus. Put plainly: Antiseizure activity against electrically stimulated seizure in C57BL/6 mouse model assessed as increase in seizures threshold at 30 to 60 mg/kg, ip pretreated for 30 mins followed by electrical stimulation at 6 Hz. It is filed as functional, organism-based. To be noted: dose 30-60 mg/kg. An outline of the steps:
(§4)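 Mouse 6 Hz corneal stimulation (0.2 ms rectangular pulse, 3 s, varying current). Given ip 30 min before stimulation; DMA 20%/Tween-80 5%/PEG300 75% vehicle for test doses (10, 30, 60 mg kg⁻¹), 0.9% saline for valproate (400 mg kg⁻¹). Seizure scored as stunned/fixed posture, rearing, forelimb clonus or twitching. EC50 current by up-and-down method, 2 mA steps; each mouse used once; Mann–Whitney U vs vehicle.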

In assay [8] the test system is Mus musculus. Put plainly: Antiseizure activity against electrically stimulated seizure in C57BL/6 mouse model assessed as increase in seizures threshold at 10 mg/kg, ip pretreated for 30 mins followed by electrical stimulation at 6 Hz. It is filed as functional, organism-based. In a few lines: as §4
Assay [9] relates to Mus musculus. Put plainly: Antiseizure activity against electrically stimulated seizure in C57BL/6 mouse model assessed as increase in current required to provoke seizures at 400 mg/kg, ip pretreated for 30 mins followed by electrical stimulation at 6 Hz. The class given is functional, organism-based. In a few lines:
as §4

Assay [10] in a line: Inhibition of clathrin-mediated endocytosis in human U2OS cells assessed as reduction in Tfn-A594 uptake pretreated for 30 mins. The class given is cell-based. In a few lines: as §3
For assay [11], the species on record is Ovis aries. Put plainly: Inhibition of phosphotidylserine liposome-stimulated sheep brain Dynamin 1 GTPase activity using GTP as substrate at 300 uM by malachite green assay relative to control. It is filed as tissue-based. An outline of the steps:
as §2

The source made the active and inactive calls.

Molecule `O=S(=O)(NCCNC/C=C/c1ccc(Cl)cc1)c1cccc2cnccc12` came in with an IC50 in [1] of 9.2 µM.

On to `Cc1ccc(/C=C/CNCCNS(=O)(=O)c2cccc3cnccc23)cc1`, for which inhibition in assay [1] was half-maximal at 22.4 µM (IC50).

With `O=S(=O)(NCCCNC/C=C/c1ccc(Br)cc1)c1cccc2cnccc12`, the IC50 in assay [1] worked out at 7.1 µM.

Consider `O=S(=O)(NCCNC/C=C/c1ccc(Br)cc1)c1cccc2cnccc12`, for which the midpoint of inhibition in assay [1], the IC50, lay at 7 µM.

As for `NCCNS(=O)(=O)c1cccc2cnccc12`, the inhibition entry in the assay filed under Ovis aries [2] was “inactive”.

Turning to `O=S(=O)(NCCCNC/C=C/c1ccc(Br)cc1)c1cccc2ccccc12`, the results for the IC50 (in [1]; in assay [3]; in the assay filed under Rattus norvegicus [4]) were 3.5 µM, 27.3 µM and 12.3 µM, respectively. For the same molecule, the inhibition entry in the assay listed under Rattus norvegicus [5] was “inactive”. The inhibition result in the assay listed under Ovis aries [6] is “Active”. Further, the outcome with Mus musculus [7] was Active. The result in the assay on Mus musculus [8] was inactive.

Regarding `CCCC(CCC)C(=O)O`, the outcome in the assay with Mus musculus [9] was Active.

In the case of `CN(C/C=C/c1ccc(Br)cc1)CCNS(=O)(=O)c1cccc2ccccc12`, in assay [1], half-maximal inhibition (IC50) was put at 10.5 µM.

As for `O=S(=O)(NCCNC/C=C/c1ccc(Br)cc1)c1cccc2ccccc12`, the IC50 stood at 4.4 µM in assay [1] and 12.4 µM in [3]. Further, the inhibition entry in the assay listed under Rattus norvegicus [4] is “inactive”.

For the molecule `CC(C)(C)c1ccc(/C=C/CNCCNS(=O)(=O)c2cccc3cnccc23)cc1`, in assay [1], inhibition was half-maximal at 6.6 µM (IC50).

Consider `O=S(=O)(NCCCCNC/C=C/c1ccc(Br)cc1)c1cccc2ccccc12`, for which the IC50 in [1] is 3 µM; in assay [3], 11.3 µM. Further, the inhibition entry in the assay listed under Rattus norvegicus [4] is “inactive”.

For `O=S(=O)(NCCNC/C=C/c1ccc(Br)cc1)c1ccc2ccccc2c1`, the IC50 in assay [1] was 3.6 µM; in assay [3] it was 9.3 µM. For the same molecule, the inhibition entry in the assay filed under Rattus norvegicus [4] is “inactive”.

For the molecule `CN(C/C=C/c1ccc(Br)cc1)CCN(C)S(=O)(=O)c1cccc2ccccc12`, the IC50 in [1] was found to be 8.7 µM.

For the molecule `CN(C)c1cccc2c(S(=O)(=O)NCCCCCN)cccc12`, the IC50 is 45.1 µM in assay [1], 205 µM in [3] and more than 300 µM in the assay filed under Rattus norvegicus [4].

In the case of `O=S(=O)(NCCNCCCc1ccccc1)c1cccc2cnccc12`, the half-maximal inhibitory concentration (IC50) in [1] was found to be 30.1 µM.

On to `O=S(=O)(NCCCCNC/C=C/c1ccc(Br)cc1)c1cccc2cnccc12`, for which the IC50 in assay [1] stood at 8.1 µM.

Molecule `O=S(=O)(NCCNC/C=C/c1ccc(C(F)(F)F)cc1)c1cccc2cnccc12` displayed an IC50 in [1] of 12.4 µM.

The molecule `O=S(=O)(c1cccc2cnccc12)N1CCN(C/C=C/c2ccc(Br)cc2)CC1` displayed an IC50 in assay [1] of 58.2 µM.

Take `O=S(=O)(NCCNC/C=C/c1ccc(Br)cc1)c1cccc2cccnc12`: the IC50 in assay [1] turned out to be 9.5 µM.

`O=C(N/N=C/c1cc(O)c(O)cc1O)c1cc2ccccc2cc1O`: the IC50 in [10] was 5.7 µM.

`CN(C)c1ccc(/C=C/CNCCNS(=O)(=O)c2cccc3cnccc23)cc1`: the IC50 in assay [1] amounted to 19.9 µM.

`O=S(=O)(NCCNC/C=C/c1ccccc1)c1cccc2cnccc12` displayed an IC50 in assay [1] of 38.2 µM.

`O=S(=O)(NCCNCCc1ccccc1)c1cccc2cnccc12` came in with an IC50 in assay [1] of 96.8 µM.

For `O=S(=O)(NCCCCCCNC/C=C/c1ccc(Br)cc1)c1cccc2ccccc12`, the figures for the IC50 in assay [1] and in assay [3] were 5.2 µM and 27.1 µM, respectively. In the assay listed under Rattus norvegicus [4], the inhibition entry was “inactive”.

In assay [1], `O=C(/C=C/c1ccc(Br)cc1)NCCNS(=O)(=O)c1cccc2cnccc12` returned a half-maximal inhibitory concentration (IC50) of more than 300 µM. This molecule displayed an inhibition in the assay listed under Ovis aries [11] of less than 50%.

For `O=S(=O)(NCCCCCCNC/C=C/c1ccc(Br)cc1)c1cccc2cnccc12`, the IC50 in [1] amounted to 3.7 µM; in assay [3], 15.9 µM; in the assay listed under Rattus norvegicus [4] it was 265 µM. In addition, in the assay listed under Ovis aries [6], the inhibition entry is “Active”.

In turn, `O=S(=O)(NCCNC/C=C/c1ccc(F)cc1)c1cccc2cnccc12` yielded an IC50 in [1] of 20.3 µM.

`CN(C)c1cccc2c(S(=O)(=O)NCCNC/C=C/c3ccc(Br)cc3)cccc12`: the results for the IC50 (in assay [1]; in [3]; in the assay listed under Rattus norvegicus [4]) were 3.9 µM, 29 µM and 127 µM, respectively.
